In assay [1] the target is T1, MIF/CD74 (Macrophage migration inhibitory factor and HLA-DR antigens-associated invariant chain) (Homo sapiens, UniProt P14174+P04233).
T1 sequence (P14174 whole entry): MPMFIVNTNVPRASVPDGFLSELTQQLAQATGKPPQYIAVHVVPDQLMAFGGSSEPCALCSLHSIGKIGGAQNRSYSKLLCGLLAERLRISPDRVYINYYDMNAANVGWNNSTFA
T1 sequence (P04233 whole entry): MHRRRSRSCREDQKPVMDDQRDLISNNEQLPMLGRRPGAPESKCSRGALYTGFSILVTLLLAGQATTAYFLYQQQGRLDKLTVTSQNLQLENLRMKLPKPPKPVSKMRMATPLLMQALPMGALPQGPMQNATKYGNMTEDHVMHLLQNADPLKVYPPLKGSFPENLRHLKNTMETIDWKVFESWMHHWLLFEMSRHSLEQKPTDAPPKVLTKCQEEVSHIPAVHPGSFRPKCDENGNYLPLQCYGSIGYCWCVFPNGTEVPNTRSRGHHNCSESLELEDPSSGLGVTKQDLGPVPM
As to the kind of experiment: (§1) Inhibition of human biotinylated MIF/CD74 interaction. It counts as protein assay.

Assay [2] deals with T2, MIF/CD74 (Macrophage migration inhibitory factor and HLA-DR antigens-associated invariant chain) (Homo sapiens) (UniProt P14174+P04233). Described as §1. The format is protein assay.
In assay [3] the target is T2, MIF/CD74 (Macrophage migration inhibitory factor and HLA-DR antigens-associated invariant chain) (Homo sapiens). The assay can be described thus: Binding affinity to human biotinylated MIF/CD74 at 500 nM. The format is protein assay.
For assay [4], the target named is T3, Macrophage migration inhibitory factor (Homo sapiens) (UniProt P14174).
T3 sequence (whole entry): T1 sequence (P14174 whole entry)
The assay can be described thus: Induction of MIF-dependent ERK1/2 phosphorylation in human fibroblast after 30 mins by Western blotting. For orientation: A western blot detects proteins with antibodies after separation by electrophoresis.

Assay [5] deals with T3, Macrophage migration inhibitory factor (Homo sapiens). The assay can be described thus: Agonist activity at human MIF tautomerase using 4-hydroxyphenylpyruvate as substrate at 100 uM. The format is functional.
The target of assay [6] is T2, MIF/CD74 (Macrophage migration inhibitory factor and HLA-DR antigens-associated invariant chain) (Homo sapiens). The assay can be described thus: Activation of human biotinylated MIF/CD74. It counts as protein assay.
Assay [7] addresses T4, Macrophage migration inhibitory factor (Homo sapiens, UniProt P14174).
T4 sequence (P14174 whole entry): T1 sequence (P14174 whole entry)
As to the kind of experiment: (§2) Inhibition of human MIF tautomerase activity using 4-hydroxyphenylpyruvate as substrate. The following applies: for pIC50: read-out: IC50. In short, it runs like this:
(§3)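 Recombinant human MIF tautomerase activity with 4-hydroxyphenylpyruvate as substrate. Compounds were tested between 1 nM and 1 mM. Where inhibition plateaued below 50%, the maximum percent inhibition was reported.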

Assay [8] addresses T5, MIF/CD74 (Macrophage migration inhibitory factor and HLA-DR antigens-associated invariant chain) (Homo sapiens, UniProt P04233+P14174).
T5 sequence (P14174 whole entry): T1 sequence (P14174 whole entry)
T5 sequence (P04233 whole entry): T1 sequence (P04233 whole entry)
The description is as §1. The format is protein assay.

Assay [9] has as its target T3, Macrophage migration inhibitory factor (Homo sapiens). As to the kind of experiment: Inhibition of MIF-dependent ERK1/2 phosphorylation in human fibroblast after 30 mins by Western blotting. In short, it runs like this: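 MIF-dependent ERK1/2 phosphorylation was measured in human fibroblasts. Phospho-ERK1/2 and total ERK1/2 were detected by western blot. The phospho/total ratio was determined by densitometry across three separate experiments.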

Assay [10] has as its target T2, MIF/CD74 (Macrophage migration inhibitory factor and HLA-DR antigens-associated invariant chain) (Homo sapiens). The assay can be described thus: Binding affinity to human biotinylated MIF/CD74 at 100 nM. The format is protein assay.
For assay [11], the target named is T3, Macrophage migration inhibitory factor (Homo sapiens). The assay is described as §2. In short, it runs like this: as §3
The target in assay [12] is T2, MIF/CD74 (Macrophage migration inhibitory factor and HLA-DR antigens-associated invariant chain) (Homo sapiens). The assay can be described thus: Binding affinity to human biotinylated MIF/CD74 at 150 nM. The format is protein assay.

pIC50: −log10 of the molar value. The source made the active and inactive calls. The rule behind the calls is not given here.

Consider `Oc1ccc(-c2cn(Cc3ccccc3)nn2)cc1`, for which the IC50 result in [1] is given as “Not Active”.
For the molecule `Cc1cccc(Cc2cn(-c3ccc(O)cc3)nn2)c1`, the Imax in [2] turned out to be 30%.
On to `Cc1cccc(Cn2cc(-c3ccc(O)cc3)nn2)c1`, for which, in [1], the IC50 entry is “Not Active”.
For the molecule `COc1ccccc1Cn1cc(-c2ccc(O)cc2)nn1`, the Activity in assay [3] came to 40%; in assay [6], 31%. The result in assay [4] and in [5] was Active.
`Oc1ccc(-c2cn(Cc3ccccn3)nn2)cc1` registered an Imax in assay [2] of 30%.
In general, pIC50 refers to the negative decadic logarithm of the IC50, by convention in mol/L. For `Oc1ccc(Cc2cn(-c3ccc(O)cc3)nn2)cc1`, in [2], the Imax worked out at 23%. For the same molecule, in [7], the pIC50 is 3.16.
`Oc1ccc(-n2cc(-c3cccc4ccccc34)nn2)cc1`: the IC50 entry in assay [1] was “Not Active”.
In assay [2], `Oc1ccc(-c2cn(Cc3cccnc3)nn2)cc1` showed an Imax of 20%.
Take `COc1ccc(Cc2cn(-c3ccc(O)cc3)nn2)cc1`: the Imax in [2] was 36%.
In the case of `COc1cccc(Cn2cc(-c3ccc(O)cc3)nn2)c1OC`, the pIC50 in assay [8] was 6.05; in assay [7], 6.12. Moreover, the inhibition entry in [9] was “Active”.
For `Oc1ccc(-n2cc(Cc3cccc(O)c3)nn2)cc1`, the IC50 result in assay [1] and in [7] was “Not Active” throughout.
As to `Oc1ccc(-n2cc(-c3cccnc3)nn2)cc1`, the values for the Activity in [10] and in [6] were 100% and 23%, respectively. Further, the outcome in assay [4] and in [5] was Active.
With `COc1cccc(Cc2cn(-c3ccc(O)cc3)nn2)c1`, the results for the Imax in [2] and in assay [11] were 8% and 40%, respectively.
Regarding `COc1ccc(Cn2cc(-c3ccc(O)cc3)nn2)cc1`, in [1], the IC50 result is “Not Active”.
Take `COc1cccc(Cc2cn(-c3ccc(O)cc3)nn2)c1OC`: in assay [1], the IC50 result is recorded as “Not Active”.
`COc1ccccc1Cc1cn(-c2ccc(O)cc2)nn1`: the values for the Imax in assay [2] and in assay [11] were 14% and 35%, respectively.
Turning to `Oc1ccc(-n2cc(-c3cncc4ccccc34)nn2)cc1`, the Activity was 100% in assay [12] and 39% in assay [6]. Further, the outcome in assay [4] and in assay [5] was Active.
With `Oc1ccc(-c2cn(-c3cncc4ccccc34)nn2)cc1`, the Imax in [2] was determined as 12%.
In turn, `Oc1ccc(-n2cc(Cc3ccccc3)nn2)cc1` showed a pIC50 in assay [8] of 5.46.
For the molecule `COC(=O)c1cccc(Cn2cc(-c3ccc(O)cc3)nn2)c1`, the pIC50 was 5.92 in [8] and 5.60 in [7].
As to `COc1cccc(Cn2cc(-c3ccc(O)cc3)nn2)c1`, the pIC50 in [8] is 4.30.
Regarding `Oc1ccc(-c2cn(-c3cccc4ccccc34)nn2)cc1`, the Imax in assay [2] is 23%.
As for `Cc1ccccc1Cn1cc(-c2ccc(O)cc2)nn1`, the IC50 result in assay [1] is listed as “Not Active”.
As for `COc1ccc(Cc2cn(-c3ccc(O)cc3)nn2)cc1OC`, the Imax in assay [2] was found to be 22%.
Regarding `Oc1ccc(-c2cn(-c3cccnc3)nn2)cc1`, the Imax in assay [2] came to 16%.
In the case of `O=C(O)c1cccc(Cn2cc(-c3ccc(O)cc3)nn2)c1`, the IC50 result in [1] is listed as “Not Active”.
Regarding `Oc1ccc(-n2cc(Cc3ccccc3O)nn2)cc1`, the Imax in [2] came to 9%. In [7], the pIC50 is 3.00.

(Values after ChEMBL document CHEMBL1287697, “Receptor agonists of macrophage migration inhibitory factor” (Bioorg Med Chem Lett, 2010).)
